Experimental data taken from ChEMBL document CHEMBL1122242, “Phenylenebis(oxy)bis[2,2-dimethylpentanoic acid]s: agents that elevate high-density lipoproteins” (1983).

Assays:
Assay type in all cases: functional
Rattus norvegicus [1] = assay: Hypolipidemic effects (high-density lipoprotein (HDL) cholesterol) in male rats; Compound was screening orally at 50 mg/Kg
How it was run: (§1)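 Male rats, 10 per group, fed 7 days on chow with 10% fat (5.5% added peanut oil), 1.5% cholesterol and 0.1% cholic acid. Oral gavage on days 4-7 in 4% acacia, usually 50 mg/kg daily. Fasted overnight, killed day 8, atrial blood into EDTA. Plasma cholesterol, TG and HDL cholesterol (after MnCl2/heparin precipitation) by Autoanalyzer. % change vs controls, Student's t test.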

Rattus norvegicus [2] = organism: Rattus norvegicus; assay: Hypolipidemic effects(plasma TG) in male rats; how it was run: as §1
Rattus norvegicus [3] = assay: Hypolipidemic effects (low-density lipoprotein (LDL) cholesterol) in male rats; Compound was screening orally at 50 mg/Kg; how it was run: as §1
Rattus norvegicus [4] = organism: Rattus norvegicus; assay: Hypolipidemic effects(plasma cholesterol) in male rats; how it was run: as §1
Rattus norvegicus [5] = organism: Rattus norvegicus; assay: Hypolipidemic effects(liver weight) in male rats; how it was run: as §1

SMILES	Change (Rattus norvegicus [1])	Change (Rattus norvegicus [2])	Change (Rattus norvegicus [3])	Change (Rattus norvegicus [4])	Change (Rattus norvegicus [5])
CC(C)(CCCCOc1ccc(OCCCCC(C)(C)C(=O)O)c(-c2ccccc2)c1)C(=O)O	51%	0%	-53%	-49%	8%
CC(C)(CCCOc1ccc(OCCCC(C)(C)C(=O)O)c(C(O)c2ccccc2)c1)C(=O)O (configuration not stated)	410%	27%	-42%	-17%	16%
COC(=O)C(C)(C)CCCOc1cc(OCCCC(C)(C)C(=O)OC)c(Cl)cc1Cl	0%	0%	0%	0%	0%
Cc1cc(SCCCC(C)(C)C(=O)O)c(C)cc1OCCCC(C)(C)C(=O)O	220%	0%	-35%	-20%	14%
COC(=O)C(C)(C)CCCOc1ccc(OCCCC(C)(C)C(=O)OC)c(/C=N/N=C(\N)S)c1	0%	0%	0%	0%	0%
COC(=O)C(C)(C)CCCOc1cc(C)c(OCCCC(C)(C)C(=O)OC)cc1C	688%	27%	-64%	-30%	14%
CCC(O)c1cc(OCCCC(C)(C)C(=O)O)ccc1OCCCC(C)(C)C(=O)O (configuration not stated)	947%	0%	-62%	0%	34%
COC(=O)C(C)(C)CCCOc1ccc(OCCCC(C)(C)C(=O)OC)c(C(C)=O)c1	381%	20%	-39%	0%	21%
COC(=O)C(C)(C)CCCOc1cccc(OCCCC(C)(C)C(=O)OC)c1C	385%	-15%		-37%	33%
CC(C)(CCCOc1ccc(OCCCC(C)(C)C(=O)O)c(-c2ccccc2Cl)c1)C(=O)O	480%	38%	-38%	0%	23%
CC(C)(CCCOc1ccc(OCCCC(C)(C)C(=O)Oc2ccc(C(C)(C)C)cc2)cc1)C(=O)Oc1ccc(C(C)(C)C)cc1	0%	0%	0%	0%	0%
Cc1ccccc1-c1cc(OCCCC(C)(C)C(=O)O)ccc1OCCCC(C)(C)C(=O)O	628%	55%	-52%	0%	22%
CC(C)(CCCOc1ccc(OCCCC(C)(C)C(=O)O)c([S+]([O-])c2ccccc2)c1)C(=O)O (configuration not stated)	599%	-21%	-58%	-27%	16%
COC(=O)C(C)(C)CCCOc1ccc(OCCCC(C)(C)C(=O)OC)c(C#N)c1C#N	0%	0%	0%	0%	0%
COc1ccc(-c2cc(OCCCC(C)(C)C(=O)O)ccc2OCCCC(C)(C)C(=O)O)cc1	52%	-30%	-38%	-30%	0%
CC(C)(CCCOc1ccc(Oc2ccc(OCCCC(C)(C)C(=O)O)cc2)cc1)C(=O)O	0%	0%	-36%	-35%	0%
CC(C)(CCCOc1cccc(OCCCC(C)(C)C(=O)O)c1)C(=O)O	294%	0%		-52%	17%
COC(=O)C(C)(C)CCCOc1ccc(C)c(OCCCC(C)(C)C(=O)OC)c1	38%	0%	-64%	-55%	4%
CC(C)(CCCOc1ccc(OCCCC(C)(C)C(=O)O)c(Cc2ccccc2)c1)C(=O)O	389%	0%	-71%	-44%	14%
CCCCCc1cc(OCCCC(C)(C)C(=O)OC)cc(OCCCC(C)(C)C(=O)OC)c1	47%	-32%	-67%	-57%	8%
COC(=O)C(C)(C)CCCOc1ccccc1OCCCC(C)(C)C(=O)OC	0%	-30%		-40%	0%
COC(=O)C(C)(C)CCCOc1cccc(OCCCC(C)(C)C(=O)OC)c1[N+](=O)[O-]	109%	0%	-43%	-33%	5%
COC(=O)C(C)(C)CCCSc1ccc(Cl)c(SCCCC(C)(C)C(=O)OC)c1	56%	0%	-52%	-53%	0%

SMILES	Change (Rattus norvegicus [1])	Change (Rattus norvegicus [2])	Change (Rattus norvegicus [3])	Change (Rattus norvegicus [4])	Change (Rattus norvegicus [5])
CCCCCCCCCCCCc1ccc(OCCCC(C)(C)C(=O)O)cc1OCCCC(C)(C)C(=O)O	0%	0%	-12%	0%	0%
COC(=O)C(C)(C)CCCSc1ccc(-c2ccc(SCCCC(C)(C)C(=O)OC)cc2)cc1	245%	60%	-39%	0%	14%
CCOC(=O)C(C)(C)CCCOc1ccc(OCCCC(C)(C)C(=O)OCC)c(-c2ccccc2)c1	536%	0%	-18%	43%	20%
COC(=O)C(C)(C)CCCOc1cccc(OCCCC(C)(C)C(=O)OC)c1NC(C)=O	0%	0%	0%	0%	0%
CC(C)(CCCOc1ccc(-c2ccc(OCCCC(C)(C)C(=O)O)cc2)cc1)C(=O)O	138%	0%		-30%	15%
CC(C)(CCCOc1ccc([S+]([O-])CCCC(C)(C)C(=O)O)cc1)C(=O)O (configuration not stated)	289%	16%	-31%	-33%	19%
CC(=O)OCC(C)(C)CCCOc1ccc(OCCCC(C)(C)COC(C)=O)c(-c2ccccc2)c1	602%	0%	-36%	0%	19%
COC(=O)c1cc(OCCCC(C)(C)C(=O)OC)cc(OCCCC(C)(C)C(=O)OC)c1	0%	0%	0%	0%	0%
CC(C)(CCCOc1ccc(OCCCC(C)(C)C(=O)O)c(Sc2ccccc2)c1)C(=O)O	428%	44%	-30%	32%	14%
COC(=O)C(C)(C)CCCOc1ccc(OCCCC(C)(C)C(=O)OC)c(C2CCCCC2)c1	35%	-24%	-54%	-49%	6%
CC(C)(CCCOc1ccc(Sc2ccc(OCCCC(C)(C)C(=O)O)cc2)cc1)C(=O)O	0%	20%		-35%	0%
COC(=O)C(C)(C)CCCOc1cc(OCCCC(C)(C)C(=O)OC)c(C(C)(C)C)cc1C(C)(C)C	0%	0%	0%	0%	0%
COC(=O)c1c(OCCCC(C)(C)C(=O)OC)cccc1OCCCC(C)(C)C(=O)OC	21%	0%	0%	0%	0%
COC(=O)C(C)(C)CCCOc1ccc(Br)c(OCCCC(C)(C)C(=O)OC)c1	26%	0%	-52%	-47%	5%
C/C=C/c1cc(OCCCC(C)(C)C(=O)OC)ccc1OCCCC(C)(C)C(=O)OC	268%	-31%	-66%	-39%	29%
COC(=O)C(C)(C)CCCOc1ccc(C(=O)c2ccc(OCCCC(C)(C)C(=O)OC)cc2)cc1	0%	0%	0%	0%	0%
COC(=O)C(C)(C)CCCOc1ccc(Cl)c(OCCCC(C)(C)C(=O)OC)c1	37%	0%	80%	-42%	8%
COC(=O)C(C)(C)CCCOc1ccc(OCCCC(C)(C)C(=O)OC)c(C(C)(C)C)c1	171%	0%	-41%	-34%	11%
COC(=O)C(C)(C)CCCOc1ccc(C=O)c(OCCCC(C)(C)C(=O)OC)c1	79%	0%	-30%	-18%	11%
Cc1cc(OCCCC(C)(C)C(=O)O)c(C)c(C)c1OCCCC(C)(C)C(=O)O	165%	42%		-37%	21%
COC(=O)C(C)(C)CCCOc1cc(C)cc(OCCCC(C)(C)C(=O)OC)c1	262%	-53%		-62%	18%
COC(=O)C(C)(C)CCCOc1cc(C(C)(C)C)c(OCCCC(C)(C)C(=O)OC)cc1C(C)(C)C	0%	-15%		0%	0%
